ChEMBL document CHEMBL1123846, “Chemical differentiating agents. Differentiation of HL-60 cells by hexamethylenebis[acetamide] analogues” (1987)

Key:
HL-60 [1] = experiment: Differentiation studies was conducted with the HL-60 human myeloid leukemia cell line and Total cells were counted with a Coulter counter, at a concentration of 77 mM; assay type: functional
In short: (§1)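 HL-60 cells seeded at 2×10^5/mL with test agent added from ethanol or Me2SO stock; final Me2SO no more than 77 mM. Total cells counted on a Coulter counter on day 4.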

HL-60 [2] = experiment: Percent of viability for HL-60 cells was determined by dividing number of viable differentiated cells by total number of viable cells, at concentration of 77 mM; assay type: functional, Homo sapiens
In short: (§2)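 HL-60 cultures were seeded at 2×10^5/mL with agent added from ethanol or Me2SO, final Me2SO up to 77 mM, and harvested on day 4. Total cells were counted on a Coulter counter, and the viable fraction of total cells was determined by trypan blue exclusion.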

HL-60 [3] = experiment: Differentiation studies was conducted with the HL-60 human myeloid leukemia cell line and Total cells were counted with a Coulter counter, at a concentration of 64 mM; assay type: functional; in short: as §1
HL-60 [4] = experiment: Differentiation studies was conducted with the HL-60 human myeloid leukemia cell line and total cells were counted with a Coulter counter, at a concentration of 38 mM; assay type: functional; in short: as §1
HL-60 [5] = experiment: Percent of differentiated HL-60 cells was determined by dividing number of viable differentiated cells by total number of viable cells, at a concentration of 64 mM; assay type: functional, Homo sapiens
In short: (§3)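 HL-60 cells started at 2×10^5/mL and counted on day 4. Test agents were added from ethanol or Me2SO, with final Me2SO at most 77 mM. Differentiation was scored by formazan production, which requires superoxide from living cells. % D is the number of viable differentiated cells divided by the total number of viable cells.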

HL-60 [6] = experiment: Percent of viability for HL-60 cells was determined by dividing number of viable differentiated cells by total number of viable cells, at concentration of 38 mM; assay type: functional, Homo sapiens; in short: as §2
HL-60 [7] = experiment: Percent of differentiated HL-60 cells was determined by dividing number of viable differentiated cells by total number of viable cells, at a concentration of 77 mM; assay type: functional, Homo sapiens; in short: as §3
HL-60 [8] = experiment: Percent of differentiated HL-60 cells was determined by dividing number of viable differentiated cells by total number of viable cells, at a concentration of 38 mM; assay type: functional, Homo sapiens; in short: as §3
HL-60 [9] = experiment: Percent of viability for HL-60 cells was determined by dividing number of viable differentiated cells by total number of viable cells, at concentration of 64 mM; assay type: functional, Homo sapiens; in short: as §2
HL-60 [10] = experiment: Differentiation studies was conducted with the HL-60 human myeloid leukemia cell line and Total cells were counted with a Coulter counter, at a concentration of 3.0 mM; assay type: functional; in short: as §1
HL-60 [11] = experiment: Percent of differentiated HL-60 cells was determined by dividing number of viable differentiated cells by total number of viable cells, at a concentration of 2.5 mM; assay type: functional, Homo sapiens; in short: as §3
HL-60 [12] = experiment: Percent of viability for HL-60 cells was determined by dividing number of viable differentiated cells by total number of viable cells, at concentration of 1.0 mM; assay type: functional, Homo sapiens; in short: as §2
HL-60 [13] = experiment: Differentiation studies was conducted with the HL-60 human myeloid leukemia cell line and total cells were counted with a Coulter counter, at a concentration of 1.0 mM; assay type: functional; in short: as §1
HL-60 [14] = experiment: Differentiation studies was conducted with the HL-60 human myeloid leukemia cell line and total cells were counted with a Coulter counter, at a concentration of 2.0 mM; assay type: functional; in short: as §1
HL-60 [15] = experiment: Differentiation studies was conducted with the HL-60 human myeloid leukemia cell line and Total cells were counted with a Coulter counter, at a concentration of 2.5 mM; assay type: functional; in short: as §1
HL-60 [16] = experiment: Percent of differentiated HL-60 cells was determined by dividing number of viable differentiated cells by total number of viable cells, at a concentration of 1.0 mM; assay type: functional, Homo sapiens; in short: as §3
HL-60 [17] = experiment: Percent of viability for HL-60 cells was determined by dividing number of viable differentiated cells by total number of viable cells, at concentration of 3.0 mM; assay type: functional, Homo sapiens; in short: as §2
HL-60 [18] = experiment: Percent of differentiated HL-60 cells was determined by dividing number of viable differentiated cells by total number of viable cells, at a concentration of 3.0 mM; assay type: functional, Homo sapiens; in short: as §3
HL-60 [19] = experiment: Percent of viability for HL-60 cells was determined by dividing number of viable differentiated cells by total number of viable cells, at concentration of 2.0 mM; assay type: functional, Homo sapiens; in short: as §2
HL-60 [20] = experiment: Percent of viability for HL-60 cells was determined by dividing number of viable differentiated cells by total number of viable cells, at concentration of 2.5 mM; assay type: functional, Homo sapiens; in short: as §2
HL-60 [21] = experiment: Percent of differentiated HL-60 cells was determined by dividing number of viable differentiated cells by total number of viable cells, at a concentration of 2.0 mM; assay type: functional, Homo sapiens; in short: as §3
HL-60 [22] = experiment: Percent of differentiated HL-60 cells was determined by dividing number of viable differentiated cells by total number of viable cells, at a concentration of 4.0 mM; assay type: functional, Homo sapiens; in short: as §3
HL-60 [23] = experiment: Percent of viability for HL-60 cells was determined by dividing number of viable differentiated cells by total number of viable cells, at concentration of 4.0 mM; assay type: functional, Homo sapiens; in short: as §2
HL-60 [24] = experiment: Differentiation studies was conducted with the HL-60 human myeloid leukemia cell line and Total cells were counted with a Coulter counter, at a concentration of 4.0 mM; assay type: functional; in short: as §1
HL-60 [25] = experiment: Percent of differentiated HL-60 cells was determined by dividing number of viable differentiated cells by total number of viable cells, at a concentration of 1.5 mM; assay type: functional, Homo sapiens; in short: as §3
HL-60 [26] = experiment: Percent of viability for HL-60 cells was determined by dividing number of viable differentiated cells by total number of viable cells, at concentration of 1.5 mM; assay type: functional, Homo sapiens; in short: as §2
HL-60 [27] = experiment: Differentiation studies was conducted with the HL-60 human myeloid leukemia cell line and Total cells were counted with a Coulter counter, at a concentration of 1.5 mM; assay type: functional; in short: as §1
HL-60 [28] = experiment: Differentiation studies was conducted with the HL-60 human myeloid leukemia cell line and Total cells were counted with a Coulter counter, at a concentration of 2.0 mM (number of experiments = 1); assay type: functional; in short: as §1
HL-60 [29] = experiment: Percent of differentiated in HL-60 cells was determined by dividing number of viable differentiated cells by total number of viable cells, at a concentration of 3.0 mM; assay type: functional, Homo sapiens; in short: as §3
HL-60 [30] = experiment: Percent of differentiated in HL-60 cells was determined by dividing number of viable differentiated cells by total number of viable cells, at a concentration of 2.0 mM; assay type: functional, Homo sapiens; in short: as §3
HL-60 [31] = experiment: Percent of differentiated in HL-60 cells was determined by dividing number of viable differentiated cells by total number of viable cells, at a concentration of 2.5 mM; assay type: functional, Homo sapiens; in short: as §3
HL-60 [32] = experiment: Percent of differentiated in HL-60 cells was determined by dividing number of viable differentiated cells by total number of viable cells, at a concentration of 1.0 mM; assay type: functional, Homo sapiens; in short: as §3
HL-60 [33] = experiment: Percent of differentiated HL-60 cells was determined by dividing number of viable differentiated cells by total number of viable cells, at a concentration of 0.5 mM; assay type: functional, Homo sapiens; in short: as §3
HL-60 [34] = experiment: Percent of differentiated HL-60 cells was determined by dividing number of viable differentiated cells by total number of viable cells, at a concentration of 0.1 mM; assay type: functional, Homo sapiens; in short: as §3
HL-60 [35] = experiment: Percent of viability for HL-60 cells was determined by dividing number of viable differentiated cells by total number of viable cells, at concentration of 0.1 mM; assay type: functional, Homo sapiens; in short: as §2
HL-60 [36] = experiment: Percent of viability for HL-60 cells was determined by dividing number of viable differentiated cells by total number of viable cells, at concentration of 0.3 mM; assay type: functional, Homo sapiens; in short: as §2
HL-60 [37] = experiment: Differentiation studies was conducted with the HL-60 human myeloid leukemia cell line and total cells were counted with a Coulter counter, at a concentration of 0.1 mM; assay type: functional; in short: as §1
HL-60 [38] = experiment: Differentiation studies was conducted with the HL-60 human myeloid leukemia cell line andTotal cells were counted with a Coulter counter, at a concentration of 0.5 mM; assay type: functional; in short: as §1
HL-60 [39] = experiment: Differentiation studies was conducted with the HL-60 human myeloid leukemia cell line andTotal cells were counted with a Coulter counter, at a concentration of 0.3 mM; assay type: functional; in short: as §1
HL-60 [40] = experiment: Percent of differentiated HL-60 cells was determined by dividing number of viable differentiated cells by total number of viable cells, at a concentration of 0.4 mM; assay type: functional, Homo sapiens; in short: as §3
HL-60 [41] = experiment: Percent of viability for HL-60 cells was determined by dividing number of viable differentiated cells by total number of viable cells, at concentration of 0.5 mM; assay type: functional, Homo sapiens; in short: as §2
HL-60 [42] = experiment: Percent of viability for HL-60 cells was determined by dividing number of viable differentiated cells by total number of viable cells, at concentration of 0.4 mM; assay type: functional, Homo sapiens; in short: as §2
HL-60 [43] = experiment: Percent of differentiated HL-60 cells was determined by dividing number of viable differentiated cells by total number of viable cells, at a concentration of 0.3 mM; assay type: functional, Homo sapiens; in short: as §3
HL-60 [44] = experiment: Differentiation studies was conducted with the HL-60 human myeloid leukemia cell line andTotal cells were counted with a Coulter counter, at a concentration of 0.4 mM; assay type: functional; in short: as §1

## C[S+](C)[O-] [DIMETHYL SULFOXIDE]
HL-60 [1]
  Total cells: 930000 cells/mL
HL-60 [2]
  V: 94%
HL-60 [3]
  Total cells: 980000 cells/mL
HL-60 [4]
  Total cells: 970000 cells/mL
HL-60 [5]
  D: 9%
HL-60 [6]
  V: 97%
HL-60 [7]
  D: 6%
HL-60 [8]
  D: 6%
HL-60 [9]
  V: 96%

## CC(=O)N(C)CCCCCCN(C)C(C)=O
HL-60 [10]
  Total cells: 420000 mL
HL-60 [11]
  D: 93%
HL-60 [12]
  V: 90%
HL-60 [13]
  Total cells: 1.12e+06 mL
HL-60 [14]
  Total cells: 700000 mL
HL-60 [15]
  Total cells: 510000 mL
HL-60 [16]
  D: 10%
HL-60 [17]
  V: 30%
HL-60 [18]
  D: 94%
HL-60 [19]
  V: 57%
HL-60 [20]
  V: 32%
HL-60 [21]
  D: 74%

## CC(=O)NCCCCCCNC(C)=O [HEXAMETHYLENEBISACETAMIDE]
HL-60 [10]
  Total cells: 520000 mL
HL-60 [14]
  Total cells: 690000 mL
HL-60 [17]
  V: 68%
HL-60 [22]
  D: 84%
HL-60 [23]
  V: 29%
HL-60 [18]
  D: 59%
HL-60 [19]
  V: 74%
HL-60 [24]
  Total cells: 390000 mL
HL-60 [21]
  D: 32%

## CC(=O)NCCCCCC(=O)N(C)C
HL-60 [25]
  D: 13%
HL-60 [26]
  V: 78%
HL-60 [12]
  V: 85%
HL-60 [13]
  Total cells: 700000 mL
HL-60 [27]
  Total cells: 1.07e+06 mL
HL-60 [16]
  D: 24%
HL-60 [28]
  Total cells: 940000 mL
HL-60 [19]
  V: 82%
HL-60 [21]
  D: 12%

## O=C1CCCCN1CCCCCCN1CCCCC1=O
HL-60 [10]
  Total cells: 370000 mL
HL-60 [29]
  D: 87%
HL-60 [12]
  V: 87%
HL-60 [13]
  Total cells: 830000 mL
HL-60 [14]
  Total cells: 760000 mL
HL-60 [15]
  Total cells: 680000 mL
HL-60 [17]
  V: 25%
HL-60 [30]
  D: 40%
HL-60 [19]
  V: 65%
HL-60 [20]
  V: 62%
HL-60 [31]
  D: 72%
HL-60 [32]
  D: 12%

## CC(=O)N(CCCCCCN(C(C)=O)C(C)=O)C(C)=O
HL-60 [10]
  Total cells: 300000 mL
HL-60 [29]
  D: 80%
HL-60 [14]
  Total cells: 530000 mL
HL-60 [15]
  Total cells: 480000 mL
HL-60 [17]
  V: 45%
HL-60 [30]
  D: 65%
HL-60 [19]
  V: 71%
HL-60 [20]
  V: 51%
HL-60 [31]
  D: 76%

## CC1(C)NC(=O)N(CCCCCCN2C(=O)NC(C)(C)C2=O)C1=O
HL-60 [33]
  D: 76%
HL-60 [34]
  D: 9%
HL-60 [35]
  V: 96%
HL-60 [36]
  V: 82%
HL-60 [37]
  Total cells: 870000 mL
HL-60 [38]
  Total cells: 310000 mL
HL-60 [39]
  Total cells: 480000 mL
HL-60 [40]
  D: 45%
HL-60 [41]
  V: 43%
HL-60 [42]
  V: 53%
HL-60 [43]
  D: 26%
HL-60 [44]
  Total cells: 420000 mL

## CNC(=O)CCCCCNC(C)=O
HL-60 [10]
  Total cells: 680000 mL
HL-60 [17]
  V: 72%
HL-60 [22]
  D: 71%
HL-60 [23]
  V: 56%
HL-60 [18]
  D: 40%
HL-60 [24]
  Total cells: 690000 mL
